Measurements published in ChEMBL document CHEMBL4610035, “Synthesis and biological evaluation of novel 3-benzylcoumarin-imidazolium salts” (Bioorg Med Chem Lett, 2020).

Legend:
HL-60 = assay: Antiproliferative activity against human HL60 cells assessed as growth inhibition incubated up to 4 days by MTS assay; type: functional, cell-based; conditions: HL-60, 96 h
Procedure, shortened: (§1)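 Five human tumour cell lines were assayed by MTS. IC50 is the compound concentration that cuts optical density of treated cells by 50% relative to untreated cells. Mean of three independent determinations.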

MCF7 [1] = assay: Antiproliferative activity against human MCF7 cells assessed as growth inhibition incubated up to 4 days by MTS assay; type: functional, cell-based; conditions: MCF7, 96 h; procedure, shortened: as §1
SMMC-7721 = assay: Antiproliferative activity against human SMMC7721 cells assessed as growth inhibition incubated up to 4 days by MTS assay; type: functional, cell-based; conditions: SMMC-7721, 96 h; procedure, shortened: as §1
A549 = assay: Antiproliferative activity against human A549 cells assessed as growth inhibition incubated up to 4 days by MTS assay; type: functional, cell-based; conditions: A549, 96 h; procedure, shortened: as §1
SW480 [2] = assay: Antiproliferative activity against human SW480 cells assessed as growth inhibition incubated up to 4 days by MTS assay; type: functional, cell-based; conditions: SW480, 96 h; procedure, shortened: as §1
MCF7 [3] = assay: Potency index, ratio of cisplatin IC50 to compound IC50 for antiproliferative activity against human MCF7 cells assessed as growth inhibition; type: functional
SW480 [4] = assay: Potency index, ratio of cisplatin IC50 to compound IC50 for antiproliferative activity against human SW480 cells assessed as growth inhibition; type: functional

| Compound | IC50 (HL-60) [µM] | IC50 (MCF7 [1]) [µM] | IC50 (SMMC-7721) [µM] | IC50 (A549) [µM] | IC50 (SW480 [2]) [µM] | Ratio IC50 (MCF7 [3]) | Ratio IC50 (SW480 [4]) |
| --- | --- | --- | --- | --- | --- | --- | --- |
| Cc1cc2ncn(C(c3ccccc3)c3cc4ccccc4oc3=O)c2cc1C (stereo not given) | > 20 | > 20 | > 20 | > 20 | > 20 |  |  |
| COc1ccc(C(=O)C[n+]2ccn(C(c3ccccc3)c3cc4ccccc4oc3=O)c2)cc1 (stereo not given) | > 20 | > 20 | > 20 | > 20 | > 20 |  |  |
| Cc1nc2ccccc2n1C(c1ccccc1)c1cc2ccccc2oc1=O (stereo not given) | > 20 | > 20 | > 20 | > 20 | > 20 |  |  |
| COc1ccc(C(=O)C[n+]2cn(C(c3ccccc3)c3cc4ccccc4oc3=O)c3ccccc32)cc1 (stereo not given) | 7.13 | 1.74 | 8.84 | > 20 | 4.82 |  |  |
| O=c1oc2ccccc2cc1C(c1ccccc1)n1ccnc1 (stereo not given) | > 20 | > 20 | > 20 | > 20 | > 20 |  |  |
| Cc1n(C(c2ccccc2)c2cc3ccccc3oc2=O)c2ccccc2[n+]1CC(=O)c1ccccc1 (stereo not given) | > 20 | > 20 | > 20 | > 20 | > 20 |  |  |
| O=C(C[n+]1ccn(C(c2ccccc2)c2cc3ccccc3oc2=O)c1)c1ccc(C(F)(F)F)cc1 (stereo not given) | > 20 | > 20 | > 20 | > 20 | > 20 |  |  |
| O=C(C[n+]1cn(C(c2ccccc2)c2cc3ccccc3oc2=O)c2ccccc21)c1ccc(-c2ccccc2)cc1.[Br-] (stereo not given) | 2.91 | 0.96 | 4.7 | 7.47 | 1.63 | 10.2 | 4.9 |
| O=c1oc2ccccc2cc1C(c1ccccc1)n1cnc2ccccc21 (stereo not given) | > 20 | > 20 | > 20 | > 20 | > 20 |  |  |
| Cc1n(C(c2ccccc2)c2cc3ccccc3oc2=O)c2ccccc2[n+]1CC(=O)c1ccc(Br)cc1 (stereo not given) | > 20 | > 20 | > 20 | > 20 | > 20 |  |  |
| O=C(C[n+]1cn(C(c2ccccc2)c2cc3ccccc3oc2=O)c2ccccc21)c1ccccc1 (stereo not given) | 18.6 | 5.1 | > 20 | > 20 | 6.36 |  |  |
| O=C(C[n+]1cn(C(c2ccccc2)c2cc3ccccc3oc2=O)c2ccccc21)c1ccc2ccccc2c1 (stereo not given) | 4.13 | 1.28 | 5.72 | 9.11 | 1.48 |  |  |
| O=C(C[n+]1ccn(C(c2ccccc2)c2cc3ccccc3oc2=O)c1)c1ccc(Br)cc1 (stereo not given) | > 20 | > 20 | > 20 | > 20 | > 20 |  |  |
| COc1ccc(C(=O)C[n+]2cn(C(c3ccccc3)c3cc4ccccc4oc3=O)c3cc(C)c(C)cc32)cc1.[Br-] (stereo not given) | 1.55 | 1.58 | 4.72 | 5.65 | 0.36 | 6.2 | 22.2 |
| O=C(C[n+]1cn(C(c2ccccc2)c2cc3ccccc3oc2=O)c2ccccc21)c1ccc(C(F)(F)F)cc1 (stereo not given) | 4.49 | 1.29 | 6.15 | 7.07 | 1.55 |  |  |
| Cc1cc2c(cc1C)[n+](CC(=O)c1ccccc1)cn2C(c1ccccc1)c1cc2ccccc2oc1=O (stereo not given) | 4.81 | 4.17 | 7.17 | 12.4 | 1.24 |  |  |
| O=C(C[n+]1ccn(C(c2ccccc2)c2cc3ccccc3oc2=O)c1)c1ccc2ccccc2c1 (stereo not given) | 4.38 | 7.27 | > 20 | > 20 | 8.03 |  |  |
| Cc1cc2c(cc1C)[n+](CC(=O)c1ccc(Br)cc1)cn2C(c1ccccc1)c1cc2ccccc2oc1=O.[Br-] (stereo not given) | 2.45 | 2.29 | 4.19 | 4.89 | 0.2 |  | 40 |
| O=C(C[n+]1ccn(C(c2ccccc2)c2cc3ccccc3oc2=O)c1)c1ccccc1 (stereo not given) | > 20 | > 20 | > 20 | > 20 | > 20 |  |  |
| Cc1n(C(c2ccccc2)c2cc3ccccc3oc2=O)c2ccccc2[n+]1CC(=O)c1ccc2ccccc2c1 (stereo not given) | 8.34 | 2.81 | 11.4 | 15.8 | 6.02 |  |  |
| O=C(C[n+]1ccn(C(c2ccccc2)c2cc3ccccc3oc2=O)c1)c1ccc(-c2ccccc2)cc1 (stereo not given) | 5.28 | 12.7 | > 20 | > 20 | > 20 |  |  |
| Cc1n(C(c2ccccc2)c2cc3ccccc3oc2=O)c2ccccc2[n+]1CC(=O)c1ccc(-c2ccccc2)cc1 (stereo not given) | 2.77 | 2.86 | 5.05 | 5.1 | 2.88 |  |  |
| Cc1cc2c(cc1C)[n+](CC(=O)c1ccc(C(F)(F)F)cc1)cn2C(c1ccccc1)c1cc2ccccc2oc1=O (stereo not given) | 8.81 | 6.61 | 9.5 | 11.7 | 8.19 |  |  |
| Cc1cc2c(cc1C)[n+](CC(=O)c1ccc(-c3ccccc3)cc1)cn2C(c1ccccc1)c1cc2ccccc2oc1=O (stereo not given) | 2.07 | 1.66 | 1.91 | 2.14 | 8.03 |  |  |
| Cc1n(C(c2ccccc2)c2cc3ccccc3oc2=O)c2ccccc2[n+]1CC(=O)c1ccc(C(F)(F)F)cc1 (stereo not given) | 7.72 | 8.15 | > 20 | > 20 | 9.13 |  |  |
| COc1ccc(C(=O)C[n+]2c(C)n(C(c3ccccc3)c3cc4ccccc4oc3=O)c3ccccc32)cc1 (stereo not given) | 3.69 | 1.21 | 6.92 | 8.56 | 3.43 |  |  |
| O=C(C[n+]1cn(C(c2ccccc2)c2cc3ccccc3oc2=O)c2ccccc21)c1ccc(Br)cc1 (stereo not given) | 5.95 | 1.24 | 8.2 | 11.9 | 1.65 |  |  |
